Shown are actives, neighbours in structure and some others; about 4.5% of the full set was active somewhere.
CHO parental Ca: ATP-evoked calcium signal inhibitors, parental CHO, primary screen, counter-screen for OX1R antagonist project, cell-based, fluorescence, Fluo-8 calcium dye | AID 463079, 2010 | inhibition, % at 5.6 µM | parental CHO-K1, ATP-induced calcium, Fluo-8 fluorescence | hit rate 0.63% among 330,000;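 active = inhibition above that plate's mean sample inhibition plus 3 SD, cut at about 26% in these data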;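 also: 0% = ATP-challenged DMSO wells and 100% = DMSO wells without ATP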
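Measured by: calcium-sensitive Fluo-8 fluorescence / Test system: CHO parental line / Controls: ATP-challenged DMSO wells low, unchallenged DMSO wells high / Measure: % inhibition / Compound: single nominal dose of 5.6 µM per compound / Replicates: single well per compound, no replicates / Reagent: ATP as calcium-mobilizing challenge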
TAAR1 ag: human TAAR1 agonists, primary screen, Fluo-8 calcium fluorescence, CHO RD-HGA16 cells. Trace amine-associated receptor 1 (Homo sapiens), Q96RJ0. vehicle wells 0%, saturating PEA agonist 100%. activation, % at 3 µM. hit rate 0.99% among 360,000. AID 624467, 2012;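 active = activation above the mean activation of all test compounds in the run plus 3 SD, cut at about 38% in these data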
Target sequence (Q96RJ0 whole entry, looked up): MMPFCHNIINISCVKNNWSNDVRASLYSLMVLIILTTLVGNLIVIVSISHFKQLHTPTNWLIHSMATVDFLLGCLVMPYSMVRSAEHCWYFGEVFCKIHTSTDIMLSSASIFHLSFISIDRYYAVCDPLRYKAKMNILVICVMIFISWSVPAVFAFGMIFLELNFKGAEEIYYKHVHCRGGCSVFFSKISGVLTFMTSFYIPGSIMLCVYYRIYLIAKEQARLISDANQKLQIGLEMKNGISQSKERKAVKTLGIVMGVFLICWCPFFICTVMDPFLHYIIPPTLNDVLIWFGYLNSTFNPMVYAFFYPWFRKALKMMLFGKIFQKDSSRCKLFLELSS
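Assay system – CHO-derived RD-HGA16 cells with stable Gα16 and human TAAR1 · Compound dosing – one-point dosing at 3 µM (nominal) · Incubation – 17-24 h seeding, 75 min 37 °C dye, 30 min RT · Measured by – kinetic Fluo-8 calcium fluorescence · Control set – DMSO vehicle as 0%, PEA at EC100 as 100% · Repeats – single well for each compound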
GPR7 antag: GPR7 receptor antagonists, primary screen, cell-based, fluorescence, single concentration; inhibition, % at 4.4 µM; AID 1861, 2009; Neuropeptides B/W receptor type 1 (Homo sapiens), P48145; hit rate 1.1% among 290,000; GPR7-expressing cells, fluorescence antagonist assay; in the data active = inhibition above about 16%, passing the limit was not always enough;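 also: cells stimulated with the agonist NPW; 0% = agonist with vehicle and 100% = vehicle without agonist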
Target sequence (P48145 whole entry, looked up): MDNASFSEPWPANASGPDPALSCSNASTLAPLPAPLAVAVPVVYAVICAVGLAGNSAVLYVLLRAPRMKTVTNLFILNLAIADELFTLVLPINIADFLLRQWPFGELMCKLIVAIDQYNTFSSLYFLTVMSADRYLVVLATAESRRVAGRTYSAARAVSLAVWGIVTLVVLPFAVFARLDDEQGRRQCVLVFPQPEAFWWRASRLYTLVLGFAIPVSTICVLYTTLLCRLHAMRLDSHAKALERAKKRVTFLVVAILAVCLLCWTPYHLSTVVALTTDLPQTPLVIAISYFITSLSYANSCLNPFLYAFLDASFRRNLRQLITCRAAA
OX1R antag-1: OX1R (HCRTR1) antagonists, primary screen, fluorescence, CHO/OX1R cells, Fluo-8 calcium, orexin A; Orexin/Hypocretin receptor type 1 (Homo sapiens), O43613; Fluo-8 calcium fluorescence; inhibition, % at 5 µM; hit rate 0.43% among 330,000; AID 434989, 2010;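 active = inhibition above its plate's threshold, mean inhibition of all tested compounds on the plate plus 3 SD, cut at about 37% in these data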;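 also: 0% = orexin A challenge wells and 100% = SB-334867-A antagonist wells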
TAAR1 antagonist: human TAAR1 antagonists, primary screen, Fluo-8 calcium fluorescence, CHO RD-HGA16 cells; inhibition, % at 3 µM; antagonist; hit rate 1.5% among 360,000;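 active = inhibition above a per-plate cutoff, the mean inhibition of test compounds on that plate plus 3 SD, cut at about 49% in these data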;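 also: 0% = DMSO plus EC80 beta-PEA response and 100% = DMSO alone without agonist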
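System: RD-HGA16 CHO cells with stable hTAAR1 and Gα16 | Probe or stimulus: EC80 β-phenethylamine stimulus | Dosing: 3 µM, single point | Times: Dye loading 75 min at 37 °C, then 30 min room temperature | Measured by: Fluo-8 calcium-sensitive fluorescence | Read-out basis: % inhibition of agonist calcium response | Replicates: n of 1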
OX1R antag-2: antagonists of human orexin 1 receptor (OX1R); OX1R-expressing cells, FRET antagonist read-out; inhibition, % at 6.6 µM; hit rate 1.8% among 330,000; AID 485270, 2010; in the data active = inhibition mostly above about 38%, no sharp cut-off; inactive = mostly below about 40%;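 also: 0% = agonist challenge alone and 100% = reference antagonist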
The depositor's hits bear a star; x = not tested or not shown.

SMILES	CHO parental Ca	TAAR1 ag	GPR7 antag	OX1R antag-1	TAAR1 antagonist	OX1R antag-2
CN(/N=C\c1ccc(O)c(O)c1)c1nc(-c2ccccc2)cc(-c2ccccc2)n1	28*	3	-9	-4	41	11
COc1ccc(CN(C)S(=O)(=O)c2nnc(NC(=O)c3cccc(F)c3)s2)cc1OC	-1	4	0	-28	17	43*
O=C1c2cccc3c([N+](=O)[O-])ccc(c23)C(=O)N1c1ccccn1	17	1	23	20	27	68*
COc1cc(NC(=O)c2ccno2)cc(C(=O)Nc2cccc(C(F)(F)F)c2)c1	27	18	x	15	38	18
C[C@H](CO)N1C[C@H](C)[C@H](CN(C)C(=O)Nc2cccc3ccccc23)Oc2ncc(Br)cc2C1=O	x	4	x	x	-1	x
Cc1cccc2c1-c1sc(C(=O)Nc3nccs3)cc1CO2	-5	5	-7	-2	11	50*
Cc1cc(C(=O)CSc2nc3ccccc3o2)c(C)n1C1CC1	6	-1	9	41*	26	33
O=C(O)c1cccc(CN2C(=O)SC(Nc3ccccc3)C2=O)c1 (centres undefined)	-8	5	3	-12	-4	20
CCN(CC)C(=O)c1ncn2c1C(=O)NC[C@H]2C	x	2	x	x	-17	x
O=C(c1cc(-c2ccncc2)nc2ccc(Br)cc12)N1CCN(Cc2ccc3c(c2)OCO3)CC1	-14	15	-5	-22	62*	10
Cc1ccc(C(=O)N2[C@@H]3CN(C)C(=O)[C@@]2(Cc2ccccc2)[C@H]2C(=O)N(C)C(=O)[C@@H]32)cc1	x	12	x	x	10	x
COc1cc2[nH]c(Cl)c([N+](=O)[O-])c2cc1OC	4	10	-10	0	-10	73*
O=C1Nc2ccc(S(=O)(=O)N3CCCC3C(=O)O)c3cccc1c23 (centres undefined)	-9	1	-4	-10	-18	38*
CN(C)C(=O)c1cccc(-c2cnc3cccnn23)c1	x	0	x	x	-3	x
NS(=O)(=O)c1cccc(NC(=O)COC(=O)C2(c3cccc(F)c3)CCCC2)c1	-10	6	2	-8	52*	14
COc1ccc(C2CC(=O)C(c3ccc(Cl)cc3)=CN2Cc2ccccc2)cc1 (centres undefined)	x	3	x	x	-1	x
CSc1nc2nccc(-c3ccc(-c4ccccc4)cc3)n2n1	-25	5	-5	1	8	44*
O=C(NCCN1CCOCC1)c1ccc(NS(=O)(=O)c2cccc([N+](=O)[O-])c2)cc1	-9	0	x	-8	5	52*
CC(NC(=O)CCNS(=O)(=O)c1cccc2nsnc12)c1ccccc1 (centres undefined)	-12	1	-6	-9	-32	69*
COc1ccc(Nc2c(C3CC3)nc3nc(C)cc(C)n23)cc1	x	4	x	x	-26	x
Cc1ccccc1CSc1nnc(C)c(=O)[nH]1	0	6	17*	-8	-41	17
O=C(O)CCc1ccc(-c2ccccc2)n1NC(=O)c1sc2ccccc2c1Cl	-3	3	-1	-15	1	41*
O=C(CNC(=O)C1COc2ccccc2O1)N/N=C\c1cccc(O)c1 (centres undefined)	-7	22	-10	-17	-11	13
CC1=NN(c2ccccc2)C(=O)/C1=C/C=C/C=C/N(C)C	2	8	1	9	6	73*
COc1ccc(NC(=O)CSc2nncn2C)c([N+](=O)[O-])c1	-9	2	-3	3	-3	38*
SMILES	CHO parental Ca	TAAR1 ag	GPR7 antag	OX1R antag-1	TAAR1 antagonist	OX1R antag-2
CC(OCC(O)CNCC1COc2ccccc2O1)c1ccc(Cl)cc1 (centres undefined)	-10	37	17	-30	3	17
COc1ccc(/C=N/NC(=O)c2cc3c(OC)ccc(OC)c3[nH]2)cc1O	-14	6	16	-9	4	62*
Cn1nnnc1NCc1cccc(Cl)c1	5	-1	-2	-4	3	4
CCC[C@H]1CN(Cc2cccnc2)C(=O)[C@@H]1CC(=O)Nc1ccc(Br)cc1	x	0	x	x	-14	x
COC(=O)[C@H](CC(C)C)N(Cc1ccccc1)S(=O)(=O)N(Cc1ccccc1)[C@@H](CC(C)C)C(=O)OC	15	1	x	17	3	8
CCN(CC)S(=O)(=O)c1ccc(N2CCCC2)c(NC(=O)C2=NN(c3ccccc3)C(=O)CC2)c1	-27	-1	x	-36	6	1
Cc1cc(C)cc(NC(=O)CSc2ccc(-c3cccs3)nn2)c1	-26	-1	3	8	-10	62*
CC(C)C[C@H]1CN(CCCC[C@H]2CNC(=O)C(=O)N2CCc2ccccc2)C(=O)C(=O)N1CCC1CCCCC1	x	6	x	x	-7	x
Cc1nc2ccc(S(=O)(=O)CCC(=O)NCCc3ccccc3)cc2s1	x	-1	x	x	-1	x
Cc1ccc(/C=C2/NC(=O)N(Cc3ccccc3)C2=O)s1	21	40*	2	20	35	2
O=[N+]([O-])c1cccc(N/N=C/c2ccc(N3CCOCC3)cc2)c1	24	14	-2	23	58*	28
Cc1c(N=O)c(-c2ccccc2)n(O)[n+]1[O-]	x	-1	x	x	-9	x
O=C(C(Cc1ccccc1)n1cccc1)N1CCCCC1 (centres undefined)	-11	-2	-3	-7	-12	16
O=C(NCCN1C(=O)S/C(=C/c2cccnc2)C1=O)c1ccc(S(=O)(=O)N2CCCC2)cc1	x	3	x	x	45	x
CC1(C)CC(=O)c2c(O)cc(OCC(=O)N3CCN(c4ccc(F)cc4)CC3)cc2O1	-15	4	-6	-22	9	9
O=C(c1ccccc1)N1N=C(c2cccs2)CC1c1ccccc1O (centres undefined)	-4	4	-13	-29	-10	8
CC1CC(C)CN(CCCNC(=O)C2CCN(c3ncnc4c3sc3cccc(F)c34)CC2)C1 (centres undefined)	-28	x	0	-5	x	55*
COc1ccccc1Cc1c(-c2ccccc2)nc2cc(C)c(Br)c(C)n12	x	-1	x	x	-28	x
